Results taken from ChEMBL document CHEMBL2440006, “Mastering tricyclic ring systems for desirable functional cannabinoid activity” (Eur J Med Chem, 2013).

Target: T1, Cannabinoid receptor 2 (Homo sapiens, UniProt P34972)
Test: Displacement of [3H]-CP55940 from human CB2 receptor expressed in HEK293 cells after 1.5 hrs by microbeta liquid scintillation counting analysis
Assay type: cell-based
Conditions: hek293; call rule not given here
Summary of the method: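 Membranes from rat brain homogenate (CB1) or HEK293 cells expressing human CB2. GF/B filtration, then scintillation counting. IC50 by three-parameter logistic fit, Ki by Cheng-Prusoff. Three experiments in triplicate.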

T1 sequence (P34972 whole entry): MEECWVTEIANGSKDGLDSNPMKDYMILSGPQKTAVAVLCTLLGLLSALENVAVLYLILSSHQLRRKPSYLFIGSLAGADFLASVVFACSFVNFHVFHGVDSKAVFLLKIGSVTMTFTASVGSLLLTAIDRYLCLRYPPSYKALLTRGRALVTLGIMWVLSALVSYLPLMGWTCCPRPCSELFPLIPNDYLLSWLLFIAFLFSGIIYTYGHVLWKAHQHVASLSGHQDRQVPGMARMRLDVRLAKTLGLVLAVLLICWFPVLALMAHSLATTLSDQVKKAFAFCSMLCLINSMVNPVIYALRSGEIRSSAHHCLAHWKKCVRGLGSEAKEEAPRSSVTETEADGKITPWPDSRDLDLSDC

With `CC(C)(C)OC(=O)NCCCn1c2ccccc2c2cc(C(=O)N3CCS(=O)(=O)CC3)ccc21` the Ki was “Not Active”.
For `CCCCCn1c2ccccc2c2cc(C(=O)NCC3CCNCC3)ccc21`, the Ki was “Not Active”.
In the case of `CCCCCn1c2ccccc2c2cc(CN3CCNCC3)ccc21`, the Ki is reported as “Not Active”.
In the case of `O=C(c1ccc2[nH]c3ccccc3c2c1)N1CCCCC1`, the Ki is reported as “Not Active”.
For `CCCCCn1c2ccccc2c2cc(C(=O)N3CC[N+](C)(C)CC3)ccc21.[I-]`, the Ki was “Not Active”.
In the case of `CCOC(=O)CCn1c2ccccc2c2cc(C(=O)N3CCS(=O)(=O)CC3)ccc21`, the Ki is reported as “Not Active”.
With `O=C(c1ccc2c(c1)c1ccccc1n2CCN1CCCCC1)N1CCCCC1` the Ki was “Not Active”.
For `NCCCn1c2ccccc2c2cc(C(=O)N3CCCCC3)ccc21`, the Ki was “Not Active”.
For `CCCCCn1c2ccccc2c2cc(C#N)ccc21`, the Ki was “Not Active”.

Same assay, conditions: read-out: Ki

First: CCCCCn1c2ccccc2c2cc(C(=O)OCC)ncc21
Second: CCCCCn1c2ccccc2c2cc(C(=O)NCC(C)(C)C)ncc21
The Ki of the first is 52-fold higher: 1.37 µM for the first, 0.0265 µM for the second. The second binds more tightly here.

First: O=C(c1ccc2c(c1)c1ccccc1n2Cc1ccncc1)N1CCCCC1
Second: O=C(c1ccc2c(c1)c1ccccc1n2Cc1cccnc1)N1CCCCC1
The Ki of the first is 6.6-fold lower: 0.091 µM for the first, 0.6 µM for the second. The first binds more tightly here.

`CN(C)CCCn1c2ccccc2c2cc(C(=O)N3CCCCC3)ccc21` and `O=C(c1ccc2c(c1)c1ccccc1n2CCCl)N1CCCCC1` are within 1.5-fold of each other in Ki: 0.403 µM for the first, 0.519 µM for the second.

Going from `CCCCCCCn1c2ccccc2c2cc(C(=O)N3CCCCC3)ccc21` to `CCCCCn1c2ccccc2c2cc(C(=O)N3CCOCC3)ccc21`, the Ki falls from 0.827 µM to 0.0845 µM (9.8-fold).

`CCCCCn1c2ccccc2c2cc(CN3CCN(C)CC3)ccc21` and `CCCCCn1c2ccccc2c2cc(C(=O)CN3CCS(=O)(=O)CC3)ccc21` are within 1.5-fold of each other in Ki: 0.74 µM for the first, 0.502 µM for the second.

Going from `O=C(c1ccc2c(c1)c1ccccc1n2CCCN1CCCCC1)N1CCCCC1` to `O=C(OCCCn1c2ccccc2c2cc(C(=O)N3CCCCC3)ccc21)N1CCS(=O)(=O)CC1`, the Ki falls from 2.17 µM to 0.073 µM (30-fold). The second binds more tightly here.

Going from `CCCCCn1c2ccccc2c2cc(C(=O)OCc3ccccn3)ccc21` to `CCCCCn1c2ccccc2c2cc(C(=O)NC34CC5CC(CC(C5)C3)C4)ccc21`, the Ki falls from 1.93 µM to 0.288 µM (6.7-fold). The second binds more tightly here.

First: CCOC(=O)CCn1c2ccccc2c2cc(C(=O)N3CCN(C)CC3)ccc21
Second: CCCCCn1c2ccccc2c2cc(C(=O)N3CCCCC3)ncc21
The Ki of the first is 96-fold higher: 3.38 µM for the first, 0.0353 µM for the second. The second binds more tightly here.

Target: T1, Cannabinoid receptor 2
Test: Induction of human CB2 receptor internalization expressed in HEK293 cells at 10 uM relative to CP55940
Assay type: cell-based
Conditions: not given
Summary of the method: (§1)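 Cells stably expressing human CB1 or human CB2 receptors, exposed to test compound alone. […] Mean of two determinations.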

Going from `O=C(c1ccc2c(c1)c1ccccc1n2Cc1ccncc1)N1CCCCC1` to `O=C(OCCCn1c2ccccc2c2cc(C(=O)N3CCCCC3)ccc21)N1CCS(=O)(=O)CC1`, the Activity falls from 66.3% to 27.9%.

First: CCCCCn1c2ccccc2c2cc(C(=O)N3CCOCC3)ccc21
Second: CCCCCn1c2ccccc2c2cc(C(=O)N3CCCCC3)ncc21
The Activity of the first is lower: 78.7% for the first, 101% for the second.

`CCCCCn1c2ccccc2c2cc(C(=O)NCC(C)(C)C)ncc21` gave an Activity of 0.1%.

Target: Cannabinoid receptor 1 (Homo sapiens) (UniProt P21554)
Test: Induction of human CB1 receptor internalization expressed in HEK293 cells at 10 uM relative to CP55940
Assay type: cell-based
Conditions: not given
Summary of the method: as §1

Chain of Cannabinoid receptor 1 (Homo sapiens) (P21554 whole entry): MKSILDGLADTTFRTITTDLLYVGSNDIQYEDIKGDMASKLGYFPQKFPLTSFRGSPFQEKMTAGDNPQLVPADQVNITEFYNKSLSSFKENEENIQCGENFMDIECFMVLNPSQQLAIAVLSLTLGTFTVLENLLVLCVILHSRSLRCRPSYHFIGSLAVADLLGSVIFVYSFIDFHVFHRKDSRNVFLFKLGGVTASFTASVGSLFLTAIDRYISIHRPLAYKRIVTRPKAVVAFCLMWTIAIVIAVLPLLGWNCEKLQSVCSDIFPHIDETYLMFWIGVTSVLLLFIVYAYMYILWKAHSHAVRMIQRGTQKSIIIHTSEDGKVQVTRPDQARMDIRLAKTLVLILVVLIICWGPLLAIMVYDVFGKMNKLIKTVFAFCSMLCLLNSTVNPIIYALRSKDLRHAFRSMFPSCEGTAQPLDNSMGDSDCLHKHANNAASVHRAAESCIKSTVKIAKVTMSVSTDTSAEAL

Going from `O=C(c1ccc2c(c1)c1ccccc1n2Cc1ccncc1)N1CCCCC1` to `O=C(OCCCn1c2ccccc2c2cc(C(=O)N3CCCCC3)ccc21)N1CCS(=O)(=O)CC1`, the Activity falls from 74.9% to 65.6%.

First: CCCCCn1c2ccccc2c2cc(C(=O)N3CCOCC3)ccc21
Second: CCCCCn1c2ccccc2c2cc(C(=O)N3CCCCC3)ncc21
The Activity of the first is lower: 115% for the first, 128% for the second.

With `CCCCCn1c2ccccc2c2cc(C(=O)NCC(C)(C)C)ncc21` the Activity was 34.7%.

Test system: not listed separately
Test: Selectivity ratio of Ki for rat CB1 receptor to Ki for human CB2 receptor
Conditions: not given

Going from `CCCCCn1c2ccccc2c2cc(C(=O)OCC)ncc21` to `CCCCCn1c2ccccc2c2cc(C(=O)NCC(C)(C)C)ncc21`, the Ratio Ki rises from 1.36 to 1.65.

Compared with `O=C(c1ccc2c(c1)c1ccccc1n2Cc1ccncc1)N1CCCCC1`, `O=C(c1ccc2c(c1)c1ccccc1n2Cc1cccnc1)N1CCCCC1` is lower in Ratio Ki: 4.32 for the first, 1.71 for the second.

First: CN(C)CCCn1c2ccccc2c2cc(C(=O)N3CCCCC3)ccc21
Second: O=C(c1ccc2c(c1)c1ccccc1n2CCCl)N1CCCCC1
The Ratio Ki of the first is higher: 5.92 for the first, 4.55 for the second.

First: CCCCCCCn1c2ccccc2c2cc(C(=O)N3CCCCC3)ccc21
Second: CCCCCn1c2ccccc2c2cc(C(=O)N3CCOCC3)ccc21
The Ratio Ki of the first is higher: 1.14 for the first, 0.71 for the second.

Going from `CCCCCn1c2ccccc2c2cc(CN3CCN(C)CC3)ccc21` to `CCCCCn1c2ccccc2c2cc(C(=O)CN3CCS(=O)(=O)CC3)ccc21`, the Ratio Ki rises from 0.33 to 1.34.

Going from `CCCCCn1c2ccccc2c2cc(C(=O)OCc3ccccn3)ccc21` to `CCCCCn1c2ccccc2c2cc(C(=O)NC34CC5CC(CC(C5)C3)C4)ccc21`, the Ratio Ki rises from 0.35 to 5.03.

First: O=C(OCCCn1c2ccccc2c2cc(C(=O)N3CCCCC3)ccc21)N1CCS(=O)(=O)CC1
Second: CCCCCn1c2ccccc2c2cc(C(=O)N3CCCCC3)ncc21
The Ratio Ki of the first is higher: 30.9 for the first, 3.86 for the second.

Target: Cannabinoid receptor 1 (Rattus norvegicus, UniProt P20272)
Test: Displacement of [3H]-CP55940 from CB1 receptor in rat brain homogenate after 1.5 hrs by microbeta liquid scintillation counting analysis
Assay type: tissue-based
Conditions: not given
Summary of the method: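 Membranes from rat brain homogenate (CB1) or HEK293 cells expressing human CB2. […] GF/B filtration, then scintillation counting. […] IC50 by three-parameter logistic fit, Ki by Cheng-Prusoff. Three experiments in triplicate.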

Chain of Cannabinoid receptor 1 (P20272 whole entry): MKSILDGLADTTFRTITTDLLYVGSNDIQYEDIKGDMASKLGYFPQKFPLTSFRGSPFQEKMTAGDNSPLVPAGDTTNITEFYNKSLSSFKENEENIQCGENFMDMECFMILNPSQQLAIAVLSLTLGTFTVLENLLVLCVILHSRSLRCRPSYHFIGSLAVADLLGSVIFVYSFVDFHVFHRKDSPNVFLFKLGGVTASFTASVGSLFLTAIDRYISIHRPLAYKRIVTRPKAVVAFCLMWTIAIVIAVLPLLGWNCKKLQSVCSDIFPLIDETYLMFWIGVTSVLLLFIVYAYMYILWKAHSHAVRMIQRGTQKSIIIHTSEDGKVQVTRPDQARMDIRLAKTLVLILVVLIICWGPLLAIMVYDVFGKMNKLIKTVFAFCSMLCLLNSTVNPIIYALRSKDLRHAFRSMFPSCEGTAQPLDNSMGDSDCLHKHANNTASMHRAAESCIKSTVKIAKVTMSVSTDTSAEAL

With `CC(C)(C)OC(=O)NCCCn1c2ccccc2c2cc(C(=O)N3CCS(=O)(=O)CC3)ccc21` the Ki was “Not Active”.
In the case of `O=C(c1ccc2c(c1)c1ccccc1n2CCCN1CCCCC1)N1CCCCC1`, the Ki is reported as “Not Active”.
With `CCOC(=O)CCn1c2ccccc2c2cc(C(=O)N3CCN(C)CC3)ccc21` the Ki was “Not Active”.
In the case of `CCCCCn1c2ccccc2c2cc(C(=O)NCC3CCNCC3)ccc21`, the Ki is reported as “Not Active”.
With `CCCCCn1c2ccccc2c2cc(CN3CCNCC3)ccc21` the Ki was “Not Active”.
In the case of `O=C(c1ccc2[nH]c3ccccc3c2c1)N1CCCCC1`, the Ki is reported as “Not Active”.
With `CCCCCn1c2ccccc2c2cc(C(=O)N3CC[N+](C)(C)CC3)ccc21.[I-]` the Ki was “Not Active”.
For `CCOC(=O)CCn1c2ccccc2c2cc(C(=O)N3CCS(=O)(=O)CC3)ccc21`, the Ki was “Not Active”.
In the case of `O=C(c1ccc2c(c1)c1ccccc1n2CCN1CCCCC1)N1CCCCC1`, the Ki is reported as “Not Active”.
With `NCCCn1c2ccccc2c2cc(C(=O)N3CCCCC3)ccc21` the Ki was “Not Active”.
In the case of `CCCCCn1c2ccccc2c2cc(C#N)ccc21`, the Ki is reported as “Not Active”.

Same assay, conditions: read-out: Ki

Going from `CCCCCn1c2ccccc2c2cc(C(=O)OCC)ncc21` to `CCCCCn1c2ccccc2c2cc(C(=O)NCC(C)(C)C)ncc21`, the Ki falls from 1.86 µM to 0.0436 µM (43-fold).

Going from `O=C(c1ccc2c(c1)c1ccccc1n2Cc1ccncc1)N1CCCCC1` to `O=C(c1ccc2c(c1)c1ccccc1n2Cc1cccnc1)N1CCCCC1`, the Ki rises from 0.393 µM to 1.02 µM (2.6-fold). The first binds more tightly here.

`CN(C)CCCn1c2ccccc2c2cc(C(=O)N3CCCCC3)ccc21` and `O=C(c1ccc2c(c1)c1ccccc1n2CCCl)N1CCCCC1` are within 1.5-fold of each other in Ki: 2.39 µM for the first, 2.36 µM for the second.

Compared with `CCCCCCCn1c2ccccc2c2cc(C(=O)N3CCCCC3)ccc21`, `CCCCCn1c2ccccc2c2cc(C(=O)N3CCOCC3)ccc21` is 16-fold lower in Ki: 0.943 µM for the first, 0.06 µM for the second.

Going from `CCCCCn1c2ccccc2c2cc(CN3CCN(C)CC3)ccc21` to `CCCCCn1c2ccccc2c2cc(C(=O)CN3CCS(=O)(=O)CC3)ccc21`, the Ki rises from 0.244 µM to 0.675 µM (2.8-fold). The first binds more tightly here.

Compared with `CCCCCn1c2ccccc2c2cc(C(=O)OCc3ccccn3)ccc21`, `CCCCCn1c2ccccc2c2cc(C(=O)NC34CC5CC(CC(C5)C3)C4)ccc21` is 2.1-fold higher in Ki: 0.679 µM for the first, 1.45 µM for the second.

Going from `O=C(OCCCn1c2ccccc2c2cc(C(=O)N3CCCCC3)ccc21)N1CCS(=O)(=O)CC1` to `CCCCCn1c2ccccc2c2cc(C(=O)N3CCCCC3)ncc21`, the Ki falls from 2.26 µM to 0.136 µM (17-fold).

Target: T1, Cannabinoid receptor 2
Test: Reduction of CP55940-induced human CB2 receptor internalization expressed in HEK293 cells at 3 uM relative to control
Assay type: cell-based
Parameters: scale not given: the % may be the effect or the level left
Conditions: not given

For `CCCCCn1c2ccccc2c2cc(C(=O)NCC(C)(C)C)ncc21`, the Activity was > 50%.
